CXCR6 block – blocks human CXCR6 beta-arrestin recruitment | CHO-K1 PathHunter CXCR6 beta-arrestin, luminescence | inhibition, % at 20 µM | hit rate 0.36% among 360,000 | AID 602244; in the data active = inhibition above about 34%, passing the limit was not always enough;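 note: antagonist mode with CXCL16 agonist at 10 nM final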
APJ ag – APJ receptor agonism; hit rate 0.11% among 330,000; activation, % at 20 µM; P35414; CHO-K1 APJ PathHunter beta-arrestin, luminescence; 0% DMSO wells, 100% apelin;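 active = activation more than six SD over the plate average, tested at 20 µM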
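Incubation: overnight seeding, 90 min compound at 25 °C, 1 h detection; test system: PathHunter CHO-K1 APJ (AGTRL-1) beta-arrestin reporter cells; amount: 1000 cells/well; doses: one dose, 20 µM compound, 1% DMSO; measured by: beta-gal luminescence; measure: agonist-driven arrestin binding to APJ; benchmarks: negative DMSO alone, positive Apelin-13 at 10 nM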
CCR6 antagonist – antagonists of human CCR6 receptor | P51684 | hit rate 0.49% among 340,000 | CHO-K1 CCR6 PathHunter beta-arrestin, luminescence, CCL20-stimulated | AID 493098 | inhibition, % at 20 µM;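 active = compounds whose inhibition of the agonist-driven luminescence signal at 20 µM reaches about 50%, limit read from the data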;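 note: cells stimulated with CCL20 at 14 nM final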
m5-HT2A agonist – mouse HTR2A agonism via beta-arrestin recruitment. CHO-K1 mHTR2A beta-arrestin complementation, luminescence; percent of 30 µM serotonin response. activation, % at 7.6 µM. hit rate 0.66% among 360,000. AID 624169;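 active = activation above a run cutoff, the mean activation of all tested compounds plus 3 SD, cut at about 14% in these data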
Target sequence (P35363 whole entry, looked up): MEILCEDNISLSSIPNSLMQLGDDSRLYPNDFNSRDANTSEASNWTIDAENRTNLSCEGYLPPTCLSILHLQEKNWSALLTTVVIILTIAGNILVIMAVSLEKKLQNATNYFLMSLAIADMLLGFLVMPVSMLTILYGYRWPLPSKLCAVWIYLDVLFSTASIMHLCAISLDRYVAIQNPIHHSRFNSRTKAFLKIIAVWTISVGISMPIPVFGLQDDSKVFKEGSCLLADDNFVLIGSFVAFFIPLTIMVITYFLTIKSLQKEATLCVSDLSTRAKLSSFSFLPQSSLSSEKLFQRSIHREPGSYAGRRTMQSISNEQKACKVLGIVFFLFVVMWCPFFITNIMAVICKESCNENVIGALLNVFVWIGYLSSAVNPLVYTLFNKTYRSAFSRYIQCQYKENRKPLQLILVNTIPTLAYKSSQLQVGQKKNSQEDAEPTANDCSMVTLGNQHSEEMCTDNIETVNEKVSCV
APJ antag – antagonists of human APJ apelin receptor. P35414. CHO-K1 APJ beta-arrestin complementation, luminescence. inhibition, % at 20 µM. hit rate 0.32% among 330,000;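 active = inhibition above about 40% at 20 µM, limit read from the data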;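 note: cells challenged with 10 nM apelin-13 agonist together with compound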
EBI2 block – EBI2 (human) antagonism | hit rate 0.81% among 360,000 | EBI2 beta-arrestin recruitment, luminescence, 7a,25-OHC stimulated | inhibition, % at 5 µM; in the data active = inhibition above about 38%;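 note: enzyme fragment complementation signal reports receptor beta-arrestin coupling in cells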
OPRM1 ag – activates human mu opioid receptor in HTR2A counterscreen; shares compounds with m5-HT2A agonist; U2OS OPRM1 beta-arrestin PathHunter, luminescence; DMSO 0%, DAMGO 9.3 µM 100%; activation, % at 9.3 µM; hit rate 5.3% among 2,300;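 active = mean activation above the mean of DMSO-only wells plus 3 SD, cut at about 0.5% in these data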
HTR2A ag conf – mouse HTR2A agonism confirmed | hit rate 19% among 2,300 | CHO-K1 PathHunter beta-arrestin recruitment, luminescence; DMSO 0%, 30 µM serotonin 100% | AID 624381 | activation, % at 7.6 µM | shares compounds with m5-HT2A agonist;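 active = mean activation across triplicates above the hit threshold derived in the original primary screen, cut at about 15% in these data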
Large screens that a line does not name were inactive (follow-up assays come after a bar, where shown). Compounds with a hit are over-represented: about 2.1% of the library has one in this group of screens.

CC(NCc1ccc(Cl)c(Cl)c1)C(O)c1ccccc1 (stereo not given)	m5-HT2A agonist 15.5 | OPRM1 ag inactive | HTR2A ag conf inactive
O=[N+]([O-])/C=C/c1c(Cl)cccc1Cl	CXCR6 block 100, CCR6 antagonist 105 (no result: APJ ag, APJ antag)
COc1ccc(C(c2nnnn2-c2ccc3c(c2)OCCO3)N2CCC(n3c(=O)[nH]c4ccccc43)CC2)cc1 (stereo not given)	m5-HT2A agonist 18.5 (no result: APJ ag, CCR6 antagonist, APJ antag) | HTR2A ag conf 15.1
C[C@@H]1CN([C@H](C)CO)C(=O)CCCn2nncc2CO[C@@H]1CN(C)C(=O)Oc1ccc2ccccc2c1	none (no result: APJ ag, CCR6 antagonist, APJ antag)
COc1cc(/C=C(/C)[N+](=O)[O-])ccc1OCc1ccccc1Cl	CXCR6 block 50, CCR6 antagonist 61, EBI2 block 72
Cc1ccccc1OCCN=Cc1c(O)n(C)c(=O)n(C)c1=O	none
Clc1ccc(N2CCNCC2)nn1	m5-HT2A agonist 14.9 | OPRM1 ag inactive | HTR2A ag conf inactive
C=CCN1C(=O)NC(=O)/C(=C\c2ccc(-c3ccccc3[N+](=O)[O-])o2)C1=O	none
Cc1nn(Cc2ccccc2)c(Cl)c1C(=O)OCC(=O)N1CCCC1	none
COc1ccc(C(=O)CC(c2ccc3c(c2)OCO3)c2c(O)c3ccccc3oc2=O)cc1OC (stereo not given)	none (no result: APJ ag, CCR6 antagonist, APJ antag)
Cc1cccc(-n2c(O)c(C)c(=O)[nH]c2=S)c1	none (no result: APJ ag, APJ antag)
O=C1NC2NC(=O)N([N+](=O)[O-])C2N1 (stereo not given)	none
CCC1(C)OC(c2ccccc2)=C/C(=C/C=C2C(=O)NC(=O)NC2=O)O1 (stereo not given)	none (no result: APJ ag, APJ antag)
CC(=O)OC1C(O)C(C)OC(OC2C(OC(=O)C3CCC4C(C3)OC3(CC(OC(=O)/C=C/c5ccccc5)C(C)CO3)C43CO3)OC(C)C(O)C2OC(C)=O)C1O (stereo not given)	none (no result: APJ ag, APJ antag)
OC(CN1CC=C(c2ccccc2)CC1)c1ccccc1 (stereo not given)	none
CCN(CC)c1ccc(/C=C/[N+](=O)[O-])cc1	CXCR6 block 40
COc1ccc2c(c1)c(C(=O)O)c(C)n2C(C)C	none
S=C=Nc1cccc(C2(N3CCCCC3)CCCCC2)c1	m5-HT2A agonist 23.7 | HTR2A ag conf inactive
CCC(=NCCc1c[nH]c2ccccc12)c1c(O)n(C)c(=O)n(C)c1=O	m5-HT2A agonist 27.2 | OPRM1 ag inactive | HTR2A ag conf inactive
CC[n+]1c(/C=C/C=C/c2ccc(N(C)C)cc2)sc2ccccc21	CXCR6 block 53, CCR6 antagonist 70
CC1CCC(NC(=O)CNC(=S)N2CC3CC(C2)c2cccc(=O)n2C3)CC1 (stereo not given)	none
COC(=O)C1=C(c2ccc(F)cc2OCc2ccccc2)C[C@@H]2CC[C@H]1N2C(=O)N1CCCC1	none
COc1ccc(N2C(=O)/C(=C/c3cccs3)C(=O)NC2=S)cc1	none
O=C(Cc1ccccc1)N1CCN(Cc2cccc(Br)c2)CC1	none
COC(=O)C1C2c3ccccc3C(c3ccccc32)C1(C)C(=O)OC (stereo not given)	none (no result: APJ ag, APJ antag)
COC(=O)C1=C(c2cccc(Cl)c2)C[C@@H]2CC[C@H]1N2C(=O)N1CCCC1	none
CCOC(=O)[C@]12Cc3cc(C)ccc3[C@H]1N(C1CCCCC1)C(=O)c1cc(OC)ccc12	EBI2 block 76 (no result: APJ ag, CCR6 antagonist, APJ antag)
COc1cc(C(=O)N/N=C/C23CC[C@@H](O)CC2(O)CC[C@@H]2[C@@H]3CCC3(C)C(C4=CC(=O)OC4)CCC23O)ccc1O (stereo not given in full)	m5-HT2A agonist 14.8 | OPRM1 ag inactive | HTR2A ag conf inactive
COC(=O)N(c1ccccc1)P(=O)(Oc1ccccc1)Oc1ccccc1	none

Source: PubChem BioAssay
